# CAL PDZ FP-1 = human CAL PDZ-peptide interaction inhibition. Q9HD26. purified CAL PDZ, TMR-peptide fluorescence polarization, 1 h. inhibition, % at 20 µM. 0.02% of 330,000 active;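 active = highest replicate inhibition of at least 40%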;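 note: plate controls were DMSO neutral control wells for no effect and unlabeled competitor peptide control wells for full effect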
#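 Material: tagged CAL PDZ domain; buffer or medium: 25 mM sodium phosphate pH 7.4, 150 mM NaCl, TCEP, IgG, Thesit; compound dosing: single point, 20 µM; schedule: 1 h incubation at room temperature before polarization reading; measured by: FP readout, S and P plane fluorescence; read-out basis: percent inhibition from loss of millipolarization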
# CAL PDZ FP-2 = CAL PDZ (human) peptide binding inhibition; 0.92% of 300,000 active; inhibition, % at 24.9 µM; purified CAL PDZ, TMR-peptide fluorescence polarization, 1 h;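 active = mean inhibition of at least 30% with at least half of replicates also reaching 30%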;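 note: 0% = DMSO neutral control and 100% = excess unlabeled competitor peptide PRC23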
# DYRK1A inh = blocks rat Dyrk1A kinase activity; inhibition, % at 12.5 µM; ADP-Glo luminescence, NFATc1 peptide; 0.43% of 310,000 active; Q63470; in the data active = inhibition above about 50%;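 note: plate controls were vehicle with enzyme for no effect and no enzyme for full effect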
# ARNT TACC3 PPI = disrupts binding between human ARNT and TACC3 | AlphaScreen His-ARNT PAS-B/GST-TACC3 binding, luminescence; TACC3 fragment carries E629A point mutation | inhibition, % at 9.99 µM | 0.66% of 390,000 active | AID 623870;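 active = mean inhibition of replicates at least 50% and at least half of replicates each reaching 50%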;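 note: 0% = complete ARNT plus TACC3 wells and 100% = ARNT alone without TACC3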
# Active calls of the source: *; · = not tested or not shown; + = active, no number. Hits are enriched below; roughly 1.4% of the tested compounds scored in any of these assays.
SMILES,CAL PDZ FP-1,CAL PDZ FP-2,DYRK1A inh,ARNT TACC3 PPI
COc1cc2[nH]c(=S)nc(NCCCOC(C)C)c2cc1OC,-2,42*,3,55*
CCSc1nnc(NC(=O)CSc2nncc(=O)n2N)s1,0,0,·,70*
COc1ccc(OC)c(-n2c(-c3ccccc3)n[nH]c2=S)c1,1,37*,·,-24
CCCCC(=O)N1C/C=C\[C@H](c2ccc(OC)cc2)N(Cc2ccc(F)cc2)C(=O)[C@@H]1C,1,-1,2,8.3*
COc1ccc(NC(=O)N(C)C[C@@H]2Oc3ccc(NC(=O)c4ccncc4)cc3C(=O)N([C@@H](C)CO)C[C@H]2C)cc1,·,·,·,-12
O=C(CNC(=O)C1COc2ccccc2O1)N/N=C\c1cccc(O)c1 (configuration not stated),0,-4,-4,-5
C[C@@H]1CN([C@H](C)CO)C(=O)c2cc(C3=CCCCC3)cnc2O[C@@H]1CN(C)Cc1ccccn1,·,·,·,4
CCc1ccc(C(c2ccc(CC)cc2)C(Cl)Cl)cc1,0,-1,·,·
CC(C)(C)NC(=O)Cn1c(SCC(=O)NC2CCCC2)nc2ccccc21,-4,-3,-3,0
CCOc1cccc(/C=N/NC(=O)c2cccnc2)c1O,-2,-4,·,56*
CC(=O)Nc1ccc(C(=O)OCC(=O)NC(=O)NC2CCCCC2)cc1,-1,86*,-4,-1
Cc1ccc(NC(=O)CN2CCCC2c2cccn2C)c(Br)c1 (configuration not stated),-1,39*,·,-1
COc1ccc(/C=C/C(=O)NC(=S)NNC(=O)c2cnccn2)cc1,0,-3,·,61*
O=S(=O)(c1cccc(-c2n[nH]c(=S)o2)c1)N1CCOCC1,-1,98*,3,-4
CCN1CCN(C(c2ccccc2)c2nnnn2Cc2ccccc2)CC1 (configuration not stated),-2,-8,0,-3
CN1C(=O)c2cc(NS(=O)(=O)c3ccc(Cl)cc3)ccc2OC[C@H]2O[C@H](CC(=O)O)CC[C@H]21,·,·,·,-7
COc1ccc(N2CCN(Cc3nc(N)nc(Nc4ccccc4OC)n3)CC2)cc1,-4,1,-3,50*
COc1ccc(-c2coc3c(C)c4oc(=O)c(CCC(=O)O)c(C)c4cc23)cc1,-6,-20,-1,44
Cc1ccc(S(=O)(=O)NCC(=O)OCC(=O)NC(=O)NC2CCCC2)cc1,1,73*,5,-3
COc1cc2c(cc1OC)CN(C(=S)Nc1ccccc1Cl)CC2,·,68*,8,8
C[C@H]1CN([C@@H](C)CO)S(=O)(=O)c2ccc(-c3cncnc3)cc2O[C@@H]1CN(C)C(=O)C1CCCCC1,·,·,·,-12
COc1ccc(-c2csc(=Nc3ccccc3)n2CCO)cc1,0,·,4,27
CNc1nc(NN)nc(Nc2ccccc2)n1,-2,58*,6,35
CC(=O)NC(c1cc(Cl)c2ccccc2c1O)C(C)C (configuration not stated),-2,1,1,-6
COCc1nnc(NC(=O)c2ccc(S(=O)(=O)N3CCCC3)cc2)o1,-3,-1,-1,49*
SMILES,CAL PDZ FP-1,CAL PDZ FP-2,DYRK1A inh,ARNT TACC3 PPI
COc1ccccc1Nc1n[nH]c(=S)s1,-1,78*,·,-4
NC(=O)NC(=O)CC1S/C(=N/N=C2\CSC(=O)N2)NC1=O (configuration not stated),-1,0,·,53*
COc1ccc(S(=O)(=O)Nc2ccc3c(c2)C(=O)N([C@H](C)CO)C[C@@H](C)[C@H](CN(C)Cc2ccc(Cl)c(Cl)c2)OCCCC[C@H](C)O3)cc1,·,·,·,0
COC(=O)c1cc(NC(=O)CC2NCCNC2=O)cc(C(=O)OC)c1 (configuration not stated),4,-2,6,-5
CCCCNC(=S)N1CCN(c2ccccc2Cl)CC1,1,75*,9,0
CN(C)c1nc(N/N=C/c2ccccc2O)nc(Nc2ccc(F)cc2)n1,0,3,3,47*
COc1cccc(NC(=O)CN(C)CC(=O)Nc2cccc(C(F)(F)F)c2)c1,-1,-18,8,-7
COc1ccc(NC(=O)Nc2ccc3c(c2)CC(=O)N([C@H](C)CO)C[C@@H](C)[C@H](CN(C)C(=O)NC(C)C)O3)cc1,·,·,·,-15
COc1cc(/C=N/NC(=O)C2COc3ccccc3O2)cc(OC)c1OC (configuration not stated),-2,-3,-4,-1
CC(C)C(=O)NC(c1ccccc1)c1cc([N+](=O)[O-])c2cccnc2c1O (configuration not stated),-1,-3,-4,0
Cc1cccc(NC(=O)C2CCN(S(C)(=O)=O)CC2)c1C,-4,55*,6,0
COc1cc(NC(=O)c2cccs2)ccc1NC(=O)Cc1ccccc1,-1,42*,-1,2
Cc1ccc(/C=C/C(=O)Nc2cccnc2)o1,-1,-4,1,3
COc1ccc(CNC(=O)c2nc(S(=O)(=O)Cc3ccccc3)ncc2Cl)cc1,-2,0,-11,-4
O=C(N/N=C/c1ccccn1)c1sc2ccccc2c1Cl,-4,-3,64*,55*
CCN(CC)CCCNc1nc(-c2ccccc2)nc2ccccc12,-1,3,5,-3
S=c1[nH]nc(-c2ccccn2)n1/N=C/c1ccc(Cl)cc1,1,2,10,77*
CC(c1ccccn1)C(C)(O)C(C)c1ccccn1 (configuration not stated),-1,7,-5,-3
Cc1cc(NC(=O)CCC(=O)N(Cc2ccco2)C(C(=O)NC2CCCCC2)c2ccccc2)no1 (configuration not stated),-1,39*,1,-3
CN(C(=O)c1ccnn1C)C1CCCN(Cc2ccccc2F)C1 (configuration not stated),0,45*,·,1
N#CC1(NC(=O)COC(=O)c2cc(=O)[nH]c3ccccc23)CCCCC1,-2,32*,·,-19
COc1cc([N+](=O)[O-])cc(/C=N/NC(=O)c2cccnc2)c1O,-1,2,20,73*
COCCCNC(=O)C1CCC(=O)N(c2ccc3c(c2)OCO3)C1c1ccc(OC)cc1 (configuration not stated),1,+,9,-4
CCCNC(=O)c1cc(S(=O)(=O)N2CCCCC2)c[nH]1,0,·,2,4

# Screening results: PubChem, Broad Institute
